Source: ChEMBL document CHEMBL3856258, “Phosphonate-based irreversible inhibitors of human γ-glutamyl transpeptidase (GGT). GGsTop is a non-toxic and highly selective inhibitor with critical electrostatic interaction with an active-site residue Lys562 for enhanced inhibitory activity” (Bioorg Med Chem, 2016)

Experiments:
[1] = Cytotoxicity against CHL cells assessed as growth rate at 528 ug/ml preincubated for 6 hrs followed by 18 hrs incubation in fresh medium in absence of S9 fraction by MTT assay relative to control; type: toxicity, cell-based, Cricetulus griseus; conditions: chinese hamster, read-out: Activity
[2] = Cytotoxicity against CHL cells assessed as structural aberrations at 825 ug/ml after 24 hrs by Giemsa-staining-based microscopic analysis; type: toxicity, cell-based, Cricetulus griseus; conditions: chinese hamster
[3] = Cytotoxicity against CHL cells assessed as structural aberrations at 1650 ug/ml preincubated for 6 hrs followed by 18 hrs incubation in fresh medium in presence of S9 fraction by Giemsa-staining-based microscopic analysis; type: toxicity, cell-based, Cricetulus griseus; conditions: chinese hamster
[4] = system: Salmonella typhimurium; assay: Genotoxicity in Salmonella typhimurium TA1535 assessed as number of revertant colonies per plate at 5000 ug/plate after 20 mins in presence of S9 fraction by Ames test (reference value: 13); type: toxicity, organism-based; conditions: salmonella enterica subsp. enterica serovar typhimurium
[5] = system: Escherichia coli; assay: Genotoxicity in Escherichia coli WP2uvrA assessed as number of revertant colonies per plate at 61.7 ug/plate after 20 mins in presence of S9 fraction by Ames test (reference value: 26); type: toxicity; conditions: s9, 20 min
[6] = system: Salmonella typhimurium; assay: Genotoxicity in Salmonella typhimurium TA1537 assessed as number of revertant colonies per plate at 20.6 ug/plate after 20 mins in presence of S9 fraction by Ames test (reference value: 15); type: toxicity, organism-based; conditions: salmonella enterica subsp. enterica serovar typhimurium
[7] = system: Salmonella typhimurium; assay: Genotoxicity in Salmonella typhimurium TA1537 assessed as number of revertant colonies per plate at 1667 ug/plate after 20 mins in presence of S9 fraction by Ames test (reference value: 15); type: toxicity, organism-based; conditions: salmonella enterica subsp. enterica serovar typhimurium
[8] = Cytotoxicity against CHL cells assessed as structural aberrations at 1650 ug/ml after 24 hrs by Giemsa-staining-based microscopic analysis; type: toxicity, cell-based, Cricetulus griseus; conditions: chinese hamster
[9] = system: Salmonella typhimurium; assay: Genotoxicity in Salmonella typhimurium TA100 assessed as number of revertant colonies per plate at 5000 ug/plate after 20 mins in absence of S9 fraction by Ames test (reference value: 123); type: toxicity, organism-based; conditions: salmonella enterica subsp. enterica serovar typhimurium
[10] = system: Salmonella typhimurium; assay: Genotoxicity in Salmonella typhimurium TA1537 assessed as number of revertant colonies per plate at 61.7 ug/plate after 20 mins in presence of S9 fraction by Ames test (reference value: 15); type: toxicity, organism-based; conditions: salmonella enterica subsp. enterica serovar typhimurium
[11] = Cytotoxicity against CHL cells assessed as growth rate at 1320 ug/ml after 24 hrs in absence of S9 fraction by MTT assay relative to control; type: toxicity, cell-based, Cricetulus griseus; conditions: chinese hamster, read-out: Activity
[12] = Cytotoxicity against CHL cells assessed as growth rate at 211 ug/ml preincubated for 6 hrs followed by 18 hrs incubation in fresh medium in presence of S9 fraction by MTT assay relative to control; type: toxicity, cell-based, Cricetulus griseus; conditions: chinese hamster, read-out: Activity
[13] = system: Salmonella typhimurium; assay: Genotoxicity in Salmonella typhimurium TA1537 assessed as number of revertant colonies per plate at 5000 ug/plate after 20 mins in presence of S9 fraction by Ames test (reference value: 15); type: toxicity, organism-based; conditions: salmonella enterica subsp. enterica serovar typhimurium
[14] = system: Salmonella typhimurium; assay: Genotoxicity in Salmonella typhimurium TA98 assessed as number of revertant colonies per plate at 20.6 ug/plate after 20 mins in absence of S9 fraction by Ames test (reference value: 21); type: toxicity, organism-based; conditions: salmonella enterica subsp. enterica serovar typhimurium
[15] = Cytotoxicity against CHL cells assessed as growth rate at 1320 ug/ml preincubated for 6 hrs followed by 18 hrs incubation in fresh medium in presence of S9 fraction by MTT assay relative to control; type: toxicity, cell-based, Cricetulus griseus; conditions: chinese hamster, read-out: Activity
[16] = Hydrolytic stability of compound in D2O at pH >8.5 by 31P NMR spectroscopy; type: physicochemical
[17] = system: Salmonella typhimurium; assay: Genotoxicity in Salmonella typhimurium TA100 assessed as number of revertant colonies per plate at 1667 ug/plate after 20 mins in absence of S9 fraction by Ames test (reference value: 123); type: toxicity, organism-based; conditions: salmonella enterica subsp. enterica serovar typhimurium
[18] = Cytotoxicity against CHL cells assessed as growth rate at 33.8 ug/ml preincubated for 6 hrs followed by 18 hrs incubation in fresh medium in absence of S9 fraction by MTT assay relative to control; type: toxicity, cell-based, Cricetulus griseus; conditions: chinese hamster, read-out: Activity
[19] = organism: Homo sapiens; assay: Irreversible inhibition of human GGT using gamma-Glu-AMC as substrate assessed as association rate constant by […] analysis
Outline: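 The enzyme source was a commercial human GGT preparation carrying bovine serum albumin as stabilizer (GGT <1% of protein). Hydrolytic activity was followed with γ-Glu-AMC as substrate. Irreversible inactivation was expressed as kon, the second-order rate constant for the inhibitor–enzyme reaction.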

[20] = system: Salmonella typhimurium; assay: Genotoxicity in Salmonella typhimurium TA98 assessed as number of revertant colonies per plate at 185 ug/plate after 20 mins in absence of S9 fraction by Ames test (reference value: 21); type: toxicity, organism-based; conditions: salmonella enterica subsp. enterica serovar typhimurium
[21] = Hydrolytic stability of the compound in D2O assessed as formation of monomethyl phosphonate and phenol at 23 degC up to 28 days by 31P NMR spectroscopy; type: physicochemical; conditions: 672 h
[22] = Cytotoxicity against CHL cells assessed as number of cells with numerical aberrations at 3300 ug/ml preincubated for 6 hrs followed by 18 hrs incubation in fresh medium in presence of S9 fraction by Giemsa staining-based microscopic analysis relative to control; type: toxicity, cell-based, Cricetulus griseus; conditions: chinese hamster
[23] = Cytotoxicity against human CCD-1059SK cells assessed as morphological change up to 1 mM after 24 hrs by inverted microscopic analysis; type: toxicity, cell-based
Outline: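 Human skin fibroblasts (CCD-1059SK), passages 10–20, grown in DMEM with 10% FBS and antibiotics at 37 °C under 5% CO2. Plated at 3 × 10^4 cells/mL on chamber slides and pre-incubated 24 h. Then exposed 24 h to 0, 5, 10, 20, 50 or 1000 µM in DMEM (from aqueous solution); water-only control. Morphology checked by inverted microscopy.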

[24] = organism: Rattus norvegicus; assay: Cytotoxicity against Wistar rat BSC assessed as reduction in cell viability up to 1 mM after 24 hrs by neutral red method; type: toxicity
[25] = system: Salmonella typhimurium; assay: Genotoxicity in Salmonella typhimurium TA1537 assessed as number of revertant colonies per plate at 61.7 ug/plate after 20 mins in absence of S9 fraction by Ames test (reference value: 9); type: toxicity, organism-based; conditions: salmonella enterica subsp. enterica serovar typhimurium
[26] = organism: Rattus norvegicus; assay: Cytotoxicity against Wistar rat […] assessed as morphological change up to 1 mM after 24 hrs by inverted microscopic analysis; type: toxicity
Outline: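 Hepatic stellate cells isolated from male Wistar rats (300–350 g), identified by star-like shape and vitamin A autofluorescence, purity >95%. Plated at 5 × 10^5 cells/ml in DMEM with 10% FBS for 2 days, then kept serum-free 24 h at 37 °C. Exposed 24 h to 0, 10, 100 or 1000 µM in DMEM. Morphology checked by inverted microscopy.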

[27] = Cytotoxicity against CHL cells assessed as chromatid gap at 3300 ug/ml after 24 hrs by Giemsa-staining-based microscopic analysis; type: toxicity, cell-based, Cricetulus griseus; conditions: chinese hamster
[28] = system: Escherichia coli K-12; assay: Irreversible inhibition of Escherichia coli K-12 SH642 GGT using gamma-Glu-AMC as substrate assessed as association rate constant by […] analysis
Outline: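 GGT was purified from the periplasmic fraction of recombinant E. coli K-12 SH642. Hydrolytic activity was followed with γ-Glu-AMC as substrate. Irreversible inactivation was expressed as kon, the second-order rate constant for the inhibitor–enzyme reaction.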

[29] = system: Escherichia coli; assay: Genotoxicity in Escherichia coli WP2uvrA assessed as number of revertant colonies per plate at 61.7 ug/plate after 20 mins in absence of S9 fraction by Ames test (reference value: 24); type: toxicity; conditions: s9, 20 min

`COP(=O)(CCC(N)C(=O)O)Oc1cccc(CC(=O)O)c1` (centres undefined) showed a viability at 18 h, 528 ug/ml [1] of 101%, an Activity [2] of 0% and an Activity [3] of 1%. It also gave an Activity [4] of 11, an Activity [5] of 28 and an Activity [6] of 17. It also gave an Activity [7] of 18, an Activity [8] of 1% and an Activity [9] of 123. The Activity [10] was 17, the viability at 24 h, 1320 ug/ml [11] was 92.6% and the viability at 18 h, 211 ug/ml [12] was 98.8%. For the same compound, the Activity [13] was 17, the Activity [14] was 21 and the viability at 18 h, 1320 ug/ml [15] was 95.7%. The Stability [16] was “Unstable”, the Activity [17] was 131 and the viability at 18 h, 33.8 ug/ml [18] was 103%. The K [19] was 51 M⁻¹ s⁻¹, the Activity [20] was 24 and the Stability [21] was “Stable”. The Activity [22] was 1%, the Activity [23] was “Non-Toxic” and the Activity [24] was “Non-Toxic”. The Activity [25] was 12, the Activity [26] was “Non-Toxic” and the Activity [27] was 0%. The K [28] was 150 M⁻¹ s⁻¹ and the Activity [29] was 26.
